Converted amounts (≈) assume the structure as drawn.
Assays:
[1] = tested on: Mycobacterium tuberculosis; assay: Antitubercular activity against Mycobacterium tuberculosis H37Rv ATCC27395 after 7 days by Alamar blue assay; type: functional; conditions: 168 h
Outline: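 Inoculum grown to late log phase in Middlebrook 7H9 with 0.2% glycerol, 0.05% Tween 80 and 10% ADC, then washed in PBS, filtered through 8 µm to remove clumps and frozen at -80 °C. Twofold compound dilutions in 7H9-ADC-TG with 2 × 10⁵ CFU per well, 37 °C. Alamar blue and Tween 80 added on day 7, read after 16-24 h (ex 530/em 590 nm). MIC is the lowest concentration giving ≥90% fluorescence reduction versus bacterium-only controls.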

[2] = Half life in ICR mouse at 50 mg/kg, po administered as single dose by HPLC analysis; type: ADME, organism-based; conditions: in vivo
Outline: (§1)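 SPF female ICR mice (20-25 g), fasted overnight, 3 per group; single oral dose 50 mg/kg as suspension in 0.5% CMC. Jugular vein blood at 0.25, 0.5, 1, 2, 4, 6, 8 and 24 h; serum stored at −20 °C, protein removed with acetonitrile, supernatant dried, redissolved in acetonitrile and analysed by HPLC. Parameters derived directly from the experimental data.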

[3] = Tmax in ICR mouse at 50 mg/kg, po administered as single dose by HPLC analysis; type: ADME, organism-based; conditions: in vivo; outline: as §1
[4] = Cmax in ICR mouse at 50 mg/kg, po administered as single dose by HPLC analysis; type: ADME, organism-based; parameters: dose 50 mg/kg, route oral; conditions: in vivo; outline: as §1
[5] = AUC (0 to infinity) in ICR mouse at 50 mg/kg, po administered as single dose by HPLC analysis; type: ADME, organism-based; parameters: dose 50 mg/kg, route oral, time infinity; conditions: in vivo; outline: as §1
[6] = MRT in ICR mouse at 50 mg/kg, po administered as single dose by HPLC analysis; type: ADME, organism-based; conditions: in vivo; outline: as §1

Structure (SMILES) | MIC90 [1] [µg/mL] | further results
O=c1nc(N2CCC(CN3CCC4(CC3)OCCO4)CC2)sc2c([N+](=O)[O-])cc(C(F)(F)F)cc12 | 3.71 (≈ 7.21 µM) | 
CN(C1CCCCC1)C1CCN(c2nc(=O)c3cc(C(F)(F)F)cc([N+](=O)[O-])c3s2)CC1 | 0.973 (≈ 2.07 µM) | 
CC1CCCCN1CC1CCN(c2nc(=O)c3cc(C(F)(F)F)cc([N+](=O)[O-])c3s2)CC1 (stereo unspecified) | 1.92 (≈ 4.08 µM) | 
O=c1nc(N2CCC(CN3CCCCC3)CC2)sc2c([N+](=O)[O-])cc(C(F)(F)F)cc12 | 0.481 (≈ 1.05 µM) | 
CCN(CC)CC1CCN(c2nc(=O)c3cc(C(F)(F)F)cc([N+](=O)[O-])c3s2)CC1 | 1.82 (≈ 4.11 µM) | 
O=c1nc(N2CCC(CN3CCCCCC3)CC2)sc2c([N+](=O)[O-])cc(C(F)(F)F)cc12 | 1.32 (≈ 2.81 µM) | 
O=c1nc(N2CCC(NC3CCCCC3)CC2)sc2c([N+](=O)[O-])cc(C(F)(F)F)cc12 | 0.959 (≈ 2.1 µM) | 
O=c1nc(N2CCC(CN3CCC(O)CC3)CC2)sc2c([N+](=O)[O-])cc(C(F)(F)F)cc12 | 1.96 (≈ 4.15 µM) | 
CC1CCN(CC2CCN(c3nc(=O)c4cc(C(F)(F)F)cc([N+](=O)[O-])c4s3)CC2)CC1 | 0.488 (≈ 1.04 µM) | 
O=c1nc(N2CCC(CN3CCC(C(F)(F)F)CC3)CC2)sc2c([N+](=O)[O-])cc(C(F)(F)F)cc12 | < 0.016 | half-life [2]: 3.3 h; Tmax [3]: 0.25 h; Cmax [4]: 1160 ng/mL; AUC(0-inf) [5]: 2490 ng·h/mL; MRT [6]: 4.26 h
O=c1nc(N2CCC(CN3CCCC3)CC2)sc2c([N+](=O)[O-])cc(C(F)(F)F)cc12 | 3.58 (≈ 8.09 µM) | 
CN1CCN(CC2CCN(c3nc(=O)c4cc(C(F)(F)F)cc([N+](=O)[O-])c4s3)CC2)CC1 | 7.84 (≈ 16.6 µM) | 
CC1CCCN(CC2CCN(c3nc(=O)c4cc(C(F)(F)F)cc([N+](=O)[O-])c4s3)CC2)C1 (stereo unspecified) | 0.241 (≈ 0.512 µM) | 
NNC(=O)c1ccncc1 [ISONIAZID] | 0.037 (≈ 0.27 µM) | 
O=c1nc(N2CCN(CC3CCCCC3)CC2)sc2c([N+](=O)[O-])cc(C(F)(F)F)cc12 [MACOZINONE] | < 0.016 | 
CO[C@H]1/C=C/O[C@@]2(C)Oc3c(C)c(O)c4c(O)c(c(/C=N/N5CCN(C)CC5)c(O)c4c3C2=O)NC(=O)/C(C)=C\C=C\[C@H](C)[C@H](O)[C@@H](C)[C@@H](O)[C@@H](C)[C@H](OC(C)=O)[C@@H]1C [RIFAMPIN] | 0.084 (≈ 0.102 µM) | 

From ChEMBL document CHEMBL4229369, “Design, synthesis and antitubercular evaluation of benzothiazinones containing a piperidine moiety” (Eur J Med Chem, 2018)
